Source: paper PMC7157925 (Steroids, 2003)

Legend:
[1] = tested on: HSV-2; experiment: Virucidal assay; design: species or system herpes simplex virus type 2; details: HSV-2 suspension incubated with compound 1 h at 37 °C
Outline: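 HSV-2 strain G suspension (4×10^5 PFU) mixed with an equal volume of maintenance medium (MEM, 1.5% bovine serum), with or without various concentrations of test compound, 1 h at 37 °C. Samples then diluted in cold maintenance medium, and residual infectivity titrated by plaque formation on Vero cells. Compound stock 10 mg/ml in DMSO, filter-sterilized. VC50 is the concentration inactivating virions by 50%.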

[2] = tested on: HSV-2 strain G; experiment: Antiviral assay, reduction of virus plaque formation in Vero cells; assay type: cell-based, herpes simplex virus type 2; details: at a concentration up to 50 μg/ml
[3] = tested on: endothelin-converting enzyme; details: ref [20]; cited from earlier work

| SMILES | VC50, concentration required to inactivate virus by 50%±S.D. [1] | Activity against HSV-2 [2] | Activity in the endothelin-converting enzyme assay [3] |
| --- | --- | --- | --- |
| CC(C)CCC[C@@H](C)[C@H]1CC[C@H]2[C@@H]3CC[C@H]4C[C@H](O)[C@@H](O)C[C@]4(C)[C@H]3CC[C@]12C [Compound 5, 2β,3α-Dihydroxy-5α-cholestane] | > 100 µg/mL | not active |  |
| C=CCCC[C@@H](C)[C@H]1CC[C@H]2[C@@H]3CC[C@H]4C[C@H](OS(=O)(=O)O)[C@@H](OS(=O)(=O)O)C[C@]4(C)[C@H]3CC[C@]12C [Compound 19, Halistanol disulfate B] |  |  | active |
